# What was measured:
# [1] = tested on: Plasmodium falciparum; test: Antimalarial activity against Plasmodium falciparum K1; type: functional; conditions: Plasmodium falciparum, K1; read-out: ED50 (the source's name)
# Summary of the method: (§1)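 Asynchronous culture in type A+ erythrocytes at 0.5% parasitemia and 0.5% hematocrit, grown in RPMI-1640 with 20% heat-inactivated human A+ plasma. Compound was serially diluted from a top final 5 µM, with DMSO vehicle as 100% growth. Plates ran 48 h at 37 °C under 5% CO2/5% O2/90% N2, then [3H]-hypoxanthine (0.3 µCi) for 24 h. Filter-harvested counts were corrected for the uninfected-RBC background. ED50 by linear regression; duplicates averaged.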
# [2] = tested on: Plasmodium falciparum; test: Inhibition of Plasmodium falciparum protein farnesyltransferase at 5 nM by scintillation proximity assay
# [3] = tested on: Plasmodium falciparum; test: Antimalarial activity against Plasmodium falciparum 3D7; type: functional; conditions: Plasmodium falciparum, 3D7; read-out: ED50 (the source's name); summary of the method: as §1
# [4] = tested on: Plasmodium falciparum; test: Inhibition of Plasmodium falciparum protein farnesyltransferase at 50 nM by scintillation proximity assay
# [5] = tested on: Plasmodium falciparum; test: Inhibition of Plasmodium falciparum protein farnesyltransferase at 0.5 nM by scintillation proximity assay
Structure (SMILES),EC50 [1],inhibition [2],EC50 [3],inhibition [4],inhibition [5]
COC(=O)N1CCC(CN(C2Cc3cc(C#N)ccc3N(Cc3cncn3C)C2)S(=O)(=O)c2cccc(F)c2)CC1 (stereo not given),150 nM,86%,90 nM,93%,39%
CC(C)OC(=O)N1CCC(CN(C2Cc3cc(-c4ccccc4)ccc3N(Cc3cn(C)cn3)C2)S(=O)(=O)c2cn(C)cn2)CC1 (stereo not given),350 nM,0%,450 nM,32%,0%
Cn1cncc1CN1CC(N(Cc2cccc3nsnc23)S(=O)(=O)c2ccccn2)Cc2cc(C#N)ccc21 (stereo not given),98 nM,31%,175 nM,85%,12%
COC(=O)N1CCC(CN(C2Cc3cc(C#N)ccc3N(Cc3cncn3C)C2)S(=O)(=O)c2cccc3nonc23)CC1 (stereo not given),100 nM,89%,135 nM,99%,31%
COC(=O)N1CCC(CN(C2Cc3cc(C#N)ccc3N(Cc3cncn3C)C2)S(=O)(=O)c2cnn(C)c2)CC1 (stereo not given),45 nM,98%,42 nM,100%,39%
COC(=O)CN(C1Cc2cc(-c3ccccc3)ccc2N(Cc2cn(C)cn2)C1)S(=O)(=O)c1cn(C)cn1 (stereo not given),350 nM,87%,375 nM,99%,37%
Cn1cnc(CN2CC(N(CC(=O)NC(C)(C)C)S(=O)(=O)c3ccccc3)Cc3cc(-c4ccccc4)ccc32)c1 (stereo not given),2800 nM,0%,2800 nM,8%,0%
Cn1cncc1CN1CC(N(CCC2(C)OCC(C)(C)CO2)S(=O)(=O)c2ccccn2)Cc2cc(C#N)ccc21 (stereo not given),240 nM,66%,440 nM,95%,18%
COC(=O)N1CCC(CN(C2Cc3cc(C#N)ccc3N(Cc3cncn3C)C2)S(=O)(=O)c2ccc(OC)cc2)CC1 (stereo not given),190 nM,79%,170 nM,98%,14%
Cn1cncc1CN1CC(N(CC2CCN(C(=O)Nc3ccc(Br)cc3)CC2)S(=O)(=O)c2ccccn2)Cc2cc(C#N)ccc21 (stereo not given),2800 nM,0%,3000 nM,38%,0%
Cn1cnc(S(=O)(=O)N(CC(=O)NC(C)(C)C)C2Cc3cc(C(=O)NC(C)(C)C)ccc3N(Cc3cncn3C)C2)c1 (stereo not given),> 5000 nM,0%,> 5000 nM,25%,4%
CN(C1Cc2cc(-c3ccccc3)ccc2N(Cc2cn(C)cn2)C1)S(=O)(=O)c1cn(C)cn1 (stereo not given),> 5000 nM,38%,> 5000 nM,88%,10%
COC(=O)N1CCC(CN(C2Cc3cc(C#N)ccc3N(Cc3cncn3C)C2)S(=O)(=O)c2ccc3c(c2)OCCCO3)CC1 (stereo not given),105 nM,81%,138 nM,99%,24%
COC(=O)N1CCC(CN(C2Cc3cc(C#N)ccc3N(Cc3cncn3C)C2)S(=O)(=O)c2cn(C)c(C)n2)CC1 (stereo not given),75 nM,96%,60 nM,100%,39%
Cn1cncc1CN1CC(N(CCCNC(=O)OC(C)(C)C)S(=O)(=O)c2ccccn2)Cc2cc(C#N)ccc21 (stereo not given),75 nM,70%,133 nM,97%,9%
Cc1c(S(=O)(=O)N(CC2CCN(C(=O)OC(C)(C)C)CC2)C2Cc3cc(C#N)ccc3N(Cc3cncn3C)C2)ncn1C (stereo not given),75 nM,87%,140 nM,98%,18%
COC(=O)N1CCC(CN(C2Cc3cc(C#N)ccc3N(Cc3cncn3C)C2)S(=O)(=O)c2ccc3oc(=O)ccc3c2)CC1 (stereo not given),> 5000 nM,21%,> 5000 nM,68%,2%

# More lines, now with the values ahead:
EC50 [1],inhibition [2],EC50 [3],inhibition [4],inhibition [5],Structure (SMILES)
70 nM,82%,65 nM,99%,8%,Cn1cnc(S(=O)(=O)N(CCc2ccccc2C(F)(F)F)C2Cc3cc(C#N)ccc3N(Cc3cncn3C)C2)c1 (stereo not given)
130 nM,96%,40 nM,97%,90%,Cn1cnc(S(=O)(=O)N(CCCCN2C(=O)c3ccccc3C2=O)C2Cc3cc(C#N)ccc3N(Cc3cncn3C)C2)c1 (stereo not given)
1.8 nM,98%,1.8 nM,99%,54%,Cn1cnc(S(=O)(=O)N(CCn2cccc2)C2Cc3cc(C#N)ccc3N(Cc3cncn3C)C2)c1 (stereo not given)
932 nM,65%,189 nM,96%,17%,COCCCCCN(C1Cc2cc(C#N)ccc2N(Cc2cncn2C)C1)S(=O)(=O)c1ccccn1 (stereo not given)
75 nM,93%,71 nM,99%,36%,Cn1cnc(S(=O)(=O)N(Cc2ccccc2C(F)(F)F)C2Cc3cc(C#N)ccc3N(Cc3cncn3C)C2)c1 (stereo not given)
10 nM,96%,9 nM,97%,82%,Cn1cnc(S(=O)(=O)N(CCc2ccccc2)C2Cc3cc(C#N)ccc3N(Cc3cncn3C)C2)c1 (stereo not given)
400 nM,81%,125 nM,97%,19%,Cn1cnc(S(=O)(=O)N(CC(=O)O)C2Cc3cc(C#N)ccc3N(Cc3cncn3C)C2)c1 (stereo not given)
< 20 nM,99%,20 nM,99%,66%,Cn1cnc(S(=O)(=O)N(Cc2ccc3c(c2)OCCS3(=O)=O)C2Cc3cc(C#N)ccc3N(Cc3cncn3C)C2)c1 (stereo not given)
3100 nM,15%,2700 nM,64%,0%,CN(C)CCN(C1Cc2cc(C#N)ccc2N(Cc2cncn2C)C1)S(=O)(=O)c1cn(C)cn1 (stereo not given)
< 20 nM,98%,25 nM,100%,46%,Cc1noc(C)c1CN(C1Cc2cc(C#N)ccc2N(Cc2cncn2C)C1)S(=O)(=O)c1cn(C)cn1 (stereo not given)
4.2 nM,100%,6.2 nM,100%,86%,Cn1cnc(S(=O)(=O)N(CCc2ccsc2)C2Cc3cc(C#N)ccc3N(Cc3cncn3C)C2)c1 (stereo not given)
1000 nM,64%,230 nM,93%,18%,COCCCN(C1Cc2cc(C#N)ccc2N(Cc2cncn2C)C1)S(=O)(=O)c1ccccn1 (stereo not given)
20 nM,96%,13 nM,99%,68%,Cn1cncc1CN1CC(N(CCn2cccn2)S(=O)(=O)c2ccccn2)Cc2cc(C#N)ccc21 (stereo not given)
1250 nM,82%,230 nM,100%,19%,Cn1cncc1CN1CC(N(Cc2ccccc2F)S(=O)(=O)c2ccccn2)Cc2cc(C#N)ccc21 (stereo not given)
3050 nM,16%,1200 nM,41%,11%,CCCS(=O)(=O)N(Cc1ccccc1F)C1Cc2cc(C#N)ccc2N(Cc2cncn2C)C1 (stereo not given)
